Measurements published in ChEMBL document CHEMBL3865821, “Amino substituted benzimidazo[1,2-a]quinolines: Antiproliferative potency, 3D QSAR study and DNA binding properties” (Eur J Med Chem, 2016).

Legend:
[1] = Antiproliferative activity against human H460 cells after 72 hrs by MTT assay; assay type: functional, cell-based; settings: NCI-H460, 72 h
In short: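 Tumour cells were grown as monolayers in DMEM with 10 % FBS, 2 mM L-glutamine, penicillin and streptomycin at 37 °C under 5 % CO₂. They were seeded at 3×10^4 cells/mL (HCT 116, H460) or 5×10^4 cells/mL (MCF-7). Tenfold dilutions from 10^-8 to 10^-4 M were applied for 72 h, followed by MTT read at 570 nm. IC50 came from linear regression of percentage growth; at least two experiments, quadruplicate points.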

[2] = Antiproliferative activity against human HCT116 cells after 72 hrs by MTT assay; assay type: functional, cell-based; settings: HCT-116, 72 h
In short: (§1)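 Tumour cells were grown as monolayers in DMEM with 10 % FBS, 2 mM L-glutamine, penicillin and streptomycin at 37 °C under 5 % CO₂. Tenfold dilutions from 10^-8 to 10^-4 M were applied for 72 h, followed by MTT read at 570 nm. IC50 came from linear regression of percentage growth; at least two experiments, quadruplicate points.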

[3] = Antiproliferative activity against human MCF7 cells after 72 hrs by MTT assay; assay type: functional, cell-based; settings: MCF7, 72 h; in short: as §1
[4] = Antiproliferative activity against human shGFP-fused HMLE cells after 72 hrs by MTT assay; assay type: cell-based
In short: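 HMLE-shGFP cells were kept in a 1:1 mix of DMEM + 10 % FBS with insulin, hydrocortisone and HuMEC medium at 37 °C, 5 % CO₂. Agents were given as tenfold dilutions from 10^-8 to 10^-4 M for 72 h, then MTT absorbance was read at 570 nm. IC50 was interpolated by linear regression of percentage growth; at least two experiments, each point in quadruplicate.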

[5] = Binding affinity to duplex calf thymus DNA assessed as change in melting temperature at drug/DNA ratio of 0.5 by spectrophotometric analysis
In short: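 Calf-thymus DNA at 20 μM was heated with or without compound at 10 or 20 μM (drug/base-pair ratio 0.5 or 1) in BPE buffer (6 mM Na₂HPO₄, 2 mM NaH₂PO₄, 1 mM EDTA, pH 7.1). A260 was read every minute from 20 to 100 °C, rising 1 °C per min, and ΔTm was derived.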

Row | SMILES | IC50 ([1]; read-out: IC50) [µM] | IC50 ([1]; read-out: pIC50 (converted)) [µM] | IC50 ([2]; read-out: IC50) [µM] | IC50 ([2]; read-out: pIC50 (converted)) [µM] | IC50 ([3]; read-out: IC50) [µM] | IC50 ([3]; read-out: pIC50 (converted)) [µM] | IC50 [4] [µM] | ΔTm [5] [°C]
1 | CCCCCCNc1ccc2cc(C#N)c3nc4ccccc4n3c2c1 | 5 | 5 | 5 | 5 | 5 | 5 | – | –
2 | COc1cc([C@@H]2c3cc4c(cc3[C@@H](O[C@@H]3O[C@@H]5CO[C@@H](C)O[C@H]5[C@H](O)[C@H]3O)[C@H]3COC(=O)[C@H]23)OCO4)cc(OC)c1O [ETOPOSIDE] | 0.1 | – | 5 | – | 1 | – | 0.4 | –
3 | CC1CN(c2ccc3c(N4CC(C)NC(C)C4)c(C#N)c4nc5ccccc5n4c3c2)CC(C)N1 (stereo unspecified) | 0.8 | 0.8 | 0.4 | 0.4 | 1 | 1 | 0.2 | –
4 | CN1CCN(c2c(C#N)c3nc4ccccc4n3c3ccccc23)CC1 | 4 | 4 | 3 | 3 | 3 | 3 | – | –
5 | CC(C)CCNc1ccc2c(NCCC(C)C)c(C#N)c3nc4ccccc4n3c2c1 | 5 | 5 | 6 | 6 | 2 | 2 | 6 | –
6 | CNc1ccc2c(NC)c(C#N)c3nc4ccccc4n3c2c1 | ≥ 100 | 100 | 7 | 7 | 2 | 2 | – | 1.2
7 | CN1CCN(c2ccc3c(N4CCN(C)CC4)c(C#N)c4nc5ccccc5n4c3c2)CC1 | 3 to 4 | 4 | 2 | 2 | 3 to 4 | 3 | – | –
8 | COc1cccc2c1C(=O)c1c(O)c3c(c(O)c1C2=O)C[C@@](O)(C(=O)CO)C[C@@H]3O[C@H]1C[C@H](N)[C@H](O)[C@H](C)O1 [DOXORUBICIN] | 0.03 | – | – | – | – | – | 0.01 | –
9 | CC1CN(c2c(C#N)c3nc4ccccc4n3c3ccccc23)CC(C)N1 (stereo unspecified) | 4 | 4 | 3 | 3 | 6 | 6 | 3 | –
10 | CCN(CC)c1ccc2c(N(CC)CC)c(C#N)c3nc4ccccc4n3c2c1 | 25 | 25 | 16 | 16 | 22 | 22 | – | –
11 | CCCCCCNc1ccc2c(NCCCCCC)c(C#N)c3nc4ccccc4n3c2c1 | > 100 | 500 | > 100 | > 100 | > 100 | > 100 | – | –
12 | CCCCCN(CCCCC)c1ccc2c(N(CCCCC)CCCCC)c(C#N)c3nc4ccccc4n3c2c1 | > 100 | 500 | > 100 | > 100 | > 100 | > 100 | – | –
13 | N#Cc1c(N2CCOCC2)c2ccc(N3CCOCC3)cc2n2c1nc1ccccc12 | 18 | 18 | 11 | 11 | 9 | 8.99 | – | 0.5
14 | CCCCCCNc1c(C#N)c2nc3ccccc3n2c2ccccc12 | 2 | 2 | 4 | 4 | 3 | 3 | – | –
15 | CC(C)CCNc1c(C#N)c2nc3ccccc3n2c2ccccc12 | 2 | 2 | 5 | 5 | 4 | 4 | – | –
16 | CC(C)CCNc1ccc2cc(C#N)c3nc4ccccc4n3c2c1 | 4 | 4 | 3 | 3 | 2 | 2 | 3 | –
17 | CCCN(CCC)c1ccc2c(N(CCC)CCC)c(C#N)c3nc4ccccc4n3c2c1 | 29 | 29 | 14 | 14 | 21 | 21 | – | 0
18 | CN1CCN(c2ccc3cc(C#N)c4nc5ccccc5n4c3c2)CC1 | 1 | 1 | 0.6 | 0.6 | 2 | 2 | 0.5 | –
19 | CC(C)Nc1ccc2c(NC(C)C)c(C#N)c3nc4ccccc4n3c2c1 | 21 | 21 | ≥ 10 | 10 | 7 | 7 | – | –
20 | CC(C)CNc1ccc2c(NCC(C)C)c(C#N)c3nc4ccccc4n3c2c1 | 3 | 3 | 2 | 2 | 2 | 2 | – | –
21 | CC1CN(c2ccc3cc(C#N)c4nc5ccccc5n4c3c2)CC(C)N1 (stereo unspecified) | 0.5 | 0.5 | 0.3 | 0.3 | 0.6 | 0.6 | 0.2 | 0
22 | CCCCNc1ccc2c(NCCCC)c(C#N)c3nc4ccccc4n3c2c1 | 4 | 4 | 7 | 7 | 5 | 5 | – | –
23 | CC(C)Nc1ccc2cc(C#N)c3nc4ccccc4n3c2c1 | 2 | 2 | 0.8 | 0.8 | 0.7 | 0.7 | 1 | –
24 | CC(C)Nc1c(C#N)c2nc3ccccc3n2c2ccccc12 | 5 | 5 | 13 | 13 | 20 | 20 | – | –
25 | N#Cc1c(N2CCCCC2)c2ccc(N3CCCCC3)cc2n2c1nc1ccccc12 | 15 | 15 | 11 | 11 | 10 | 10 | – | 0.7
